Assay results from ChEMBL document CHEMBL3045438, “Synthesis and fungicidal evaluation of novel chalcone-based strobilurin analogues” (2007).
Converted amounts (≈) assume the structure as drawn.

What was measured:
Type in all cases: functional
[1] = system: Pseudoperonospora cubensis; assay: Antifungal activity against Pseudoperonospora cubensis in cucumber plants under greenhouse conditions assessed as fungicidal activity by in vivo assay
How it was run: (§1)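 In vivo preventive test on cucumber as host plant.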

Podosphaera fuliginea [2] = assay: Antifungal activity against Podosphaera fuliginea in cucumber plants under greenhouse conditions assessed as fungicidal activity by in vivo assay; how it was run: as §1
[3] = system: Pseudoperonospora cubensis; assay: Antifungal activity against Pseudoperonospora cubensis assessed as fungicidal activity at 200 mg/L (beneficial crop - cucumber); how it was run: as §1
Podosphaera fuliginea [4] = assay: Antifungal activity against Podosphaera fuliginea assessed as fungicidal activity at 200 mg/L (beneficial crop - cucumber); how it was run: as §1
Botrytis cinerea = assay: Antifungal activity against Botryotinia fuckeliana assessed as fungicidal activity at 200 mg/L (beneficial crop - cucumber); how it was run: as §1
Rhizoctonia solani = assay: Antifungal activity against Rhizoctonia solani assessed as fungicidal activity at 200 mg/L (beneficial crop - cucumber); how it was run: as §1

Compound | EC90 [1] | EC90 (Podosphaera fuliginea [2]) | inhibition at 200 µg/mL [3] | inhibition at 200 µg/mL (Podosphaera fuliginea [4]) | inhibition at 200 µg/mL (Botrytis cinerea) | inhibition at 200 µg/mL (Rhizoctonia solani)
CO/N=C(/C(=O)OC)c1ccccc1COc1ccccc1C [KRESOXIM-METHYL] | 154.92 µg/mL (≈ 494 µM) | 7.3 µg/mL (≈ 23.3 µM) | 100% | 100% |  | 
CO/C=C(/C(=O)OC)c1ccccc1COc1cccc(C(=O)/C=C/c2ccccc2Cl)c1 | 118.52 µg/mL (≈ 256 µM) |  | 98% | 94% | 0% | 0%
CO/C=C(/C(=O)OC)c1ccccc1COc1cccc(C(=O)/C=C/c2cccc(Br)c2)c1 | 113.64 µg/mL (≈ 224 µM) |  | 99% | 99% | 0% | 0%
CO/C=C(/C(=O)OC)c1ccccc1COc1cccc(C(=O)/C=C/c2ccc(C)c(C)c2)c1 |  | 139.47 µg/mL (≈ 305 µM) | 100% | 92% | 0% | 0%
CO/C=C(/C(=O)OC)c1ccccc1COc1cccc(C(=O)/C=C/c2ccc(OC)c(OC)c2)c1 |  |  | 72% | 0% | 0% | 0%
CO/C=C(/C(=O)OC)c1ccccc1COc1cccc(C(=O)/C=C/c2ccc3c(c2)OCO3)c1 |  |  | 0% | 0% | 0% | 29%
CO/C=C(/C(=O)OC)c1ccccc1COc1ccc(C(=O)/C=C/c2ccc3c(c2)OCO3)cc1 |  |  | 0% | 0% | 0% | 0%
CO/C=C(/C(=O)OC)c1ccccc1COc1cccc(C(=O)/C=C/c2cccs2)c1 |  |  | 0% | 0% | 24% | 0%
CCc1ccc(/C=C/C(=O)c2ccc(OCc3ccccc3/C(=C\OC)C(=O)OC)cc2)cc1 |  |  | 15% | 56% | 0% | 69%
CO/C=C(/C(=O)OC)c1ccccc1COc1cccc(C(=O)/C=C/c2ccc(OC)cc2)c1 |  |  | 95% | 0% | 0% | 0%
CO/C=C(/C(=O)OC)c1ccccc1COc1cccc(C(=O)/C=C/c2ccc(Cl)cc2Cl)c1 |  |  | 54% | 0% | 0% | 30%
CO/C=C(/C(=O)OC)c1ccccc1COc1cccc(C(=O)/C=C/c2ccc(Cl)c(Cl)c2)c1 |  |  | 0% | 0% | 0% | 0%
CO/C=C(/C(=O)OC)c1ccccc1COc1ccc(C(=O)/C=C/c2ccc(OC)cc2)cc1 |  |  | 62% | 0% | 0% | 0%
CO/C=C(/C(=O)OC)c1ccccc1COc1ccccc1C(=O)/C=C/c1ccc(Cl)cc1 |  |  | 0% | 0% | 0% | 0%
CO/C=C(/C(=O)OC)c1ccccc1COc1ccccc1C(=O)/C=C/c1ccc(OC)c(OC)c1 |  |  | 0% | 0% | 0% | 0%
CO/C=C(/C(=O)OC)c1ccccc1COc1ccc(C(=O)/C=C/c2ccco2)cc1 |  |  | 0% | 0% | 0% | 0%
